Results taken from ChEMBL document CHEMBL1158001, “Cytotoxic isoprenylated flavans of Broussonetia kazinoki” (1999).
≈ marks a conversion by molar mass, not a printed value. *1 amine or outer side, *2 acyl side, *3 side chain or, on linkers, in order; H or OH if unused. Where a SMILES comes first, the peptide text is derived from it. Bridges are numbered along the chain shown (N, C = ends). Roman numbers before positions name the chains, in order. [ ]: non-standard residue; d: D form. Actinocin(1to9) = Cc1c2oc3c(C)ccc(C(=O)[*:2])c3nc-2c(C(=O)[*:1])c(N)c1=O; NMeV = CN[C@H](C(=O)O)C(C)C; Sar = CNCC(=O)O

Experiments:
SiHa = assay: Cytotoxicity against human SiHa cells after 6 days by MTT assay; assay type: functional; conditions: for EC50: Homo sapiens, SiHa, 144 h, read-out: ED50 (the source's name)
Summary of the method: (§1)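 Cells kept in DMEM with 10% FBS, 2 mM L-glutamine, penicillin and streptomycin. 1-3 × 10^3 cells/100 µL, attached 6 h, then fresh medium with a concentration series for 6 days at 37 °C in CO2, plus 10 mM HEPES pH 7.3. MTT (1 mg/mL in PBS) added for 4 h, formazan dissolved in DMSO, A550 read.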

HT-3 = assay: Cytotoxicity against human HT-3 cells after 6 days by MTT assay; assay type: functional; conditions: for EC50: Homo sapiens, HT-3, 144 h, read-out: ED50 (the source's name); summary of the method: as §1
Ca-Ski = assay: Cytotoxicity against human CaSki cells after 6 days by MTT assay; assay type: functional; conditions: 144 h, read-out: ED50 (the source's name); summary of the method: as §1
[1] = Cytotoxicity against human PLC/PRF/5 cells after 6 days by MTT assay; assay type: functional; conditions: PLC-PRF-5, 144 h, read-out: ED50 (the source's name); summary of the method: as §1
T-24 = assay: Cytotoxicity against human T24 cells after 6 days by MTT assay; assay type: functional; conditions: T-24, 144 h, read-out: ED50 (the source's name); summary of the method: as §1
212 (Mus musculus) = assay: Cytotoxicity against mouse 212 cells after 6 days by MTT assay; conditions: 144 h, read-out: ED50 (the source's name)

| Structure (SMILES) | EC50 (SiHa) | EC50 (HT-3) | EC50 (Ca-Ski) | EC50 [1] | EC50 (T-24) | ED50 (SiHa) | ED50 (HT-3) | EC50 (212 (Mus musculus)) |
| --- | --- | --- | --- | --- | --- | --- | --- | --- |
| C=CC(C)(C)c1cc2c(cc1O)OC(c1cc(O)c3c(c1CC=C(C)C)CC(O)C(C)(C)O3)CC2 (stereo not given) | 9.3 µg/mL (≈ 19.4 µM) | 9.3 µg/mL (≈ 19.4 µM) | 8.2 µg/mL (≈ 17.1 µM) | – | – | – | – | – |
| Oc1ccc(C2CCc3ccc(O)cc3O2)cc1 (stereo not given) | 8.9 µg/mL (≈ 36.7 µM) | 11.6 µg/mL (≈ 47.9 µM) | 17.4 µg/mL (≈ 71.8 µM) | – | – | – | – | – |
| Cc1c2oc3c(C)ccc(C(=O)N[C@@H]4C(=O)N[C@H](C(C)C)C(=O)N5CCC[C@H]5C(=O)N(C)CC(=O)N(C)[C@@H](C(C)C)C(=O)O[C@@H]4C)c3nc-2c(C(=O)N[C@@H]2C(=O)N[C@H](C(C)C)C(=O)N3CCC[C@H]3C(=O)N(C)CC(=O)N(C)[C@@H](C(C)C)C(=O)O[C@@H]2C)c(N)c1=O [DACTINOMYCIN] (I: T[dV]P[Sar][NMeV] / II: T[dV]P[Sar][NMeV]; ester I:1-I:C, II:1-II:C; linker I:N-II:N via Actinocin(1to9)) | – | – | 0.0019 µg/mL (≈ 0.00151 µM) | 0.0014 µg/mL (≈ 0.00112 µM) | 0.0015 µg/mL (≈ 0.00119 µM) | 8.1 ×10⁻⁴ ug/ml | 5.6 ×10⁻⁴ ug/ml | – |
| C=CC(C)(C)c1cc(CCCc2cc(O)c3c(c2CC=C(C)C)CCC(C)(C)O3)c(O)cc1O [KAZINOL D] | – | 3.6 µg/mL (≈ 7.75 µM) | – | 3.3 µg/mL (≈ 7.1 µM) | – | – | – | 7 µg/mL (≈ 15.1 µM) |
| C=CC(C)(C)c1cc(CCCc2cc(O)c3c(c2CC=C(C)C)C=CC(C)(C)O3)c(O)cc1O [KAZINOL K] | – | 8.6 µg/mL (≈ 18.6 µM) | – | – | – | – | – | – |
| C=CC(C)(C)c1cc2c(cc1O)OC(c1cc(CC=C(C)C)c(O)c(O)c1CC=C(C)C)CC2 (stereo not given) [KAZINOL Q] | 4.7 µg/mL (≈ 10.2 µM) | 4.3 µg/mL (≈ 9.29 µM) | – | 3.5 µg/mL (≈ 7.57 µM) | 2.3 µg/mL (≈ 4.97 µM) | – | – | 3.8 µg/mL (≈ 8.21 µM) |
